Measured values as given in ChEMBL document CHEMBL1177761, “Click chemistry to probe Hsp90: Synthesis and evaluation of a series of triazole-containing novobiocin analogues” (Bioorg Med Chem Lett, 2010).
Values joined by “and” are separate entries in the source; they are usually repeats but may differ in a detail not shown here. Equal values may be shown once. Active and inactive are the calls of the source. The rule behind the calls is not given here.

Tests used:
MCF7 = assay: Antiproliferative activity against human MCF7 cells expressing ER; format: functional, cell-based
Method in brief: (§1)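 Growth inhibition was measured in the listed cell lines. IC50 is the compound concentration that inhibits cellular growth by 50%. Values are mean ± standard error from at least two separate experiments, each run in triplicate.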

SK-BR-3 = assay: Antiproliferative activity against human ER deficient SKBR3 cells over expressing HER2; format: functional, cell-based; method in brief: as §1
[1] = target: MCF-7 and SKBr-3 cells (Homo sapiens); assay: Antiproliferative activity against human MCF7 and SKBr3 cells
[2] = target: T1, Heat shock protein HSP90 (Homo sapiens) (UniProt P07900+P08238); assay: Inhibition of Hsp90 in human MCF7 cells assessed as Her2 degradation by Western blot analysis; format: cell-based
[3] = target: T1, Heat shock protein HSP90 (Homo sapiens); assay: Inhibition of Hsp90 in human MCF7 cells assessed as c-Raf degradation by Western blot analysis; format: cell-based

SMILES | IC50 (MCF7) [µM] | IC50 (SK-BR-3) [µM] | IC50 [1] | inhibition [2] | inhibition [3]
CO[C@@H]1[C@@H](O)[C@@H](O)[C@H](Oc2ccc3cc(-n4cc(-c5ccccc5)nn4)c(=O)oc3c2C)OC1(C)C | 64.4 | > 100 |  |  | 
Cc1c(O)ccc2cc(-n3cc(-c4ccc(F)cc4F)nn3)c(=O)oc12 | 33.5 | 34.2 |  |  | 
CO[C@@H]1[C@@H](O)[C@@H](C)[C@H](Oc2ccc3cc(NC(=O)c4c[nH]c5ccccc45)c(=O)oc3c2C)OC1(C)C |  |  | 5.3 µM and 12.2 µM |  | 
COc1cccc(-c2cc(-c3cn(-c4cc5ccc(O)c(C)c5oc4=O)nn3)ccc2OC)c1 | 28 | 44.9 |  |  | 
Cc1c(O)ccc2cc(-n3cc(/C=C/c4ccccc4)nn3)c(=O)oc12 | 33.7 | 33.9 |  |  | 
CO[C@@H]1[C@@H](O)[C@@H](O)[C@H](Oc2ccc3cc(-n4cc(-c5c[nH]c6ccccc56)nn4)c(=O)oc3c2C)OC1(C)C | 18.3 | 8.17 |  |  | 
CC(=O)Oc1ccc2cc(-n3cc(-c4c[nH]c5ccccc45)nn3)c(=O)oc2c1C | 7.45 | 6.52 |  | Dose-dependent effect | Dose-dependent effect
COc1cccc(-c2cc(-c3cn(-c4cc5ccc(OC(C)=O)c(C)c5oc4=O)nn3)ccc2OC)c1 | 42.4 | 50.8 |  |  | 
CC(=O)Oc1ccc2cc(-n3cc(-c4cc5ccccc5[nH]4)nn3)c(=O)oc2c1C | 76.1 | 50.4 |  |  | 
CO[C@@H]1[C@@H](OC(N)=O)[C@@H](O)[C@H](Oc2ccc3c(O)c(NC(=O)c4ccc(O)c(CC=C(C)C)c4)c(=O)oc3c2C)OC1(C)C [NOVOBIOCIN] | 481 | 475 |  |  | 
Cc1c(O)ccc2cc(-n3cc(-c4cc5ccccc5[nH]4)nn3)c(=O)oc12 | 38.3 | 42.5 |  |  | 
CC(=O)Oc1ccc2cc(-n3cc(-c4ccc(C)cc4)nn3)c(=O)oc2c1C | > 100 | 90.8 |  |  | 
COc1ccc(-c2cn(-c3cc4ccc(OC(C)=O)c(C)c4oc3=O)nn2)cc1 | > 100 | > 100 |  |  | 
CC(=O)Oc1ccc2cc(-n3cc(-c4ccc(F)cc4F)nn3)c(=O)oc2c1C | > 100 | > 100 |  |  | 
CC(=O)Oc1ccc2cc(-n3cc(-c4ccccc4)nn3)c(=O)oc2c1C | 40.8 | 76.4 |  |  | 
CC(=O)Oc1ccc2cc(-n3cc(/C=C/c4ccccc4)nn3)c(=O)oc2c1C | 28.5 | 65.1 |  |  | 
COc1ccc(-c2cn(-c3cc4ccc(O)c(C)c4oc3=O)nn2)cc1 | > 100 | > 100 |  |  | 
Cc1ccc(-c2cn(-c3cc4ccc(O)c(C)c4oc3=O)nn2)cc1 | 23.2 | > 100 |  |  | 
CC(=O)Oc1ccc2cc(-n3cc(-c4ccc(N(C)C)cc4)nn3)c(=O)oc2c1C | > 100 | > 100 |  | inactive | 
Cc1c(O)ccc2cc(-n3cc(-c4ccccc4)nn3)c(=O)oc12 | 25.2 | 39 |  |  | 
COc1cccc(-c2cc(-c3cn(-c4cc5ccc(O[C@@H]6OC(C)(C)[C@H](OC)[C@@H](O)[C@H]6O)c(C)c5oc4=O)nn3)ccc2OC)c1 | 13.2 | 21.2 |  |  | 
Cc1c(O)ccc2cc(-n3cc(-c4ccc(N(C)C)cc4)nn3)c(=O)oc12 | > 100 | > 100 |  |  | 
